≈ marks a conversion by molar mass, not a printed value. Values belong to the molecule of their own block, whether it stands above or below them. Calls of active or inactive are those of the source. No cut-off for these calls is given here.
Tests used:
Staphylococcus aureus [1] = experiment: Bactericidal activity against Staphylococcus aureus assessed as log reduction in bacterial count; assay type: functional
Staphylococcus aureus [2] = experiment: Bactericidal activity against Staphylococcus aureus assessed as viable bacterial count at 2 times MIC; assay type: functional
Staphylococcus aureus [3] = experiment: Bactericidal activity against Staphylococcus aureus assessed as viable bacterial count at 4 times MIC; assay type: functional
Staphylococcus aureus [4] = experiment: Bactericidal activity against Staphylococcus aureus infected in in vitro hollow-fiber PK model at 200 mg administered every 12 hrs; assay type: functional, organism-based
Staphylococcus aureus [5] = experiment: Bactericidal activity against Staphylococcus aureus infected in in vitro hollow-fiber PK model at 400 mg administered every 24 hrs; assay type: functional, organism-based
Staphylococcus aureus [6] = experiment: Bactericidal activity against Staphylococcus aureus infected in in vitro hollow-fiber PK model at 100 mg administered every 12 hrs; assay type: functional, organism-based
Staphylococcus aureus [7] = experiment: Bactericidal activity against Staphylococcus aureus infected in in vitro hollow-fiber PK model at 200 mg administered every 24 hrs; assay type: functional, organism-based
Staphylococcus aureus [8] = experiment: Bactericidal activity against methicillin-resistant Staphylococcus aureus infected in rabbit at 6 mg/kg of body weight administered every 8 hrs measured after 72 hrs; assay type: functional
[9] = T>MIC in Staphylococcus aureus infected rabbit; assay type: functional
[10] = Half life in human serum; assay type: ADME, cell-free
Staphylococcus aureus [11] = experiment: Bactericidal activity against Staphylococcus aureus assessed as reduction log reduction in viable bacterial count at 0.5 to 1 times MIC; assay type: functional
[12] = Cmax in simulated human serum in in vitro hollow-fiber PK model at 100 mg administered every 12 hrs; assay type: ADME, organism-based; set-up: dose 100 mg; conditions: in vitro hollow-fiber PK model simulating human serum
How it was run: (§1)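 Samples were taken at 0, 1, 2, 3, 4, 5, 6, 12 and 24 h. Concentrations were measured by bioassay on Penassay seed agar with Bacillus subtilis as indicator. Triplicate runs.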

[13] = Tmax in simulated human serum in in vitro hollow-fiber PK model at 100 mg administered every 12 hrs; assay type: ADME, cell-free; conditions: in vitro hollow-fiber PK model simulating human serum; how it was run: as §1
[14] = Half life in simulated human serum in in vitro hollow-fiber PK model at 100 mg administered every 12 hrs; assay type: ADME, cell-free; conditions: in vitro hollow-fiber PK model simulating human serum; how it was run: as §1
Staphylococcus aureus [15] = experiment: Antibacterial activity against methicillin-resistant Staphylococcus aureus SMH 32985 after 24 hrs by Etest; assay type: functional; conditions: SMH 32985, 24 h
Staphylococcus aureus [16] = experiment: Antibacterial activity against methicillin-resistant Staphylococcus aureus SMH 32024 after 24 hrs by Etest; assay type: functional; conditions: SMH 32024, 24 h
Staphylococcus aureus [17] = experiment: Antibacterial activity against Staphylococcus aureus SMH 26910 after 24 hrs by Etest; assay type: functional; conditions: SMH 26910, 24 h
Staphylococcus aureus [18] = experiment: Antibacterial activity against Staphylococcus aureus SMH 31236 after 24 hrs by Etest; assay type: functional; conditions: SMH 31236, 24 h
Staphylococcus aureus [19] = experiment: Antibacterial activity against methicillin-resistant Staphylococcus aureus SMH 32985 infected in in vitro hollow-fiber model assessed as log reduction in viable bacterial count at 100 mg after 12 hrs; assay type: functional
Staphylococcus aureus [20] = experiment: Antibacterial activity against methicillin-resistant Staphylococcus aureus SMH 32985 infected in in vitro hollow-fiber model assessed as log reduction in viable bacterial count at 100 mg administered every 12 hrs measured after 24 hrs; assay type: functional
How it was run: (§2)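 Hollow-fiber model at 37°C, 25% Mueller-Hinton broth, 10^6 CFU/ml inoculum in the peripheral compartment. […] Viable counts on nutrient agar (detection limit 2.0 x 10^2 CFU/ml). Read-out is log change in count at 24 h versus start. Triplicate.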

Staphylococcus aureus [21] = experiment: Antibacterial activity against methicillin-resistant Staphylococcus aureus SMH 32024 infected in in vitro hollow-fiber model assessed as log reduction in viable bacterial count at 100 mg after 12 hrs; assay type: functional
Staphylococcus aureus [22] = experiment: Antibacterial activity against methicillin-resistant Staphylococcus aureus SMH 32024 infected in in vitro hollow-fiber model assessed as log reduction in viable bacterial count at 100 mg administered every 12 hrs measured after 24 hrs; assay type: functional; how it was run: as §2
Staphylococcus aureus [23] = experiment: Antibacterial activity against Staphylococcus aureus SMH 26910 infected in in vitro hollow-fiber model assessed as log reduction in viable bacterial count at 100 mg after 12 hrs; assay type: functional
How it was run: (§3)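 Hollow-fiber model at 37°C in 25% Mueller-Hinton broth with a peripheral-compartment inoculum of 10^6 CFU/ml. […] Samples were taken at 0–24 h and counted on nutrient agar (detection limit 2.0 x 10^2 CFU/ml). Run in triplicate.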

Staphylococcus aureus [24] = experiment: Antibacterial activity against Staphylococcus aureus SMH 26910 infected in in vitro hollow-fiber model assessed as log reduction in viable bacterial count at 100 mg administered every 12 hrs measured after 24 hrs; assay type: functional; how it was run: as §3
Staphylococcus aureus [25] = experiment: Antibacterial activity against Staphylococcus aureus SMH 31236 infected in in vitro hollow-fiber model assessed as log reduction in viable bacterial count at 100 mg after 12 hrs; assay type: functional; how it was run: as §3
Staphylococcus aureus [26] = experiment: Antibacterial activity against Staphylococcus aureus SMH 31236 infected in in vitro hollow-fiber model assessed as log reduction in viable bacterial count at 100 mg administered every 12 hrs measured after 24 hrs; assay type: functional; how it was run: as §3
Staphylococcus aureus [27] = experiment: AUBKC (24 hrs) in methicillin-resistant Staphylococcus aureus SMH 32985 infected in in vitro hollow-fiber PK model at 100 mg administered every 12 hrs; assay type: functional
How it was run: (§4)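 Peripheral compartment inoculated to 10^6 CFU/ml. Samples at 0–24 h were spiral-plated on nutrient agar (detection limit 2.0 x 10^2 CFU/ml). Area under the bacterial kill curve was taken over 0–24 h. Triplicate runs.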

Staphylococcus aureus [28] = experiment: AUBKC (24 hrs) in methicillin-resistant Staphylococcus aureus SMH 32024 infected in in vitro hollow-fiber PK model at 100 mg administered every 12 hrs; assay type: functional; how it was run: as §4
Staphylococcus aureus [29] = experiment: AUBKC (24 hrs) in […] Staphylococcus aureus SMH 26910 infected in in vitro hollow-fiber PK model at 100 mg administered every 12 hrs; assay type: functional; how it was run: as §4
Staphylococcus aureus [30] = experiment: AUBKC (24 hrs) in methicillin-resistant Staphylococcus aureus SMH 31236 infected in in vitro hollow-fiber PK model at 100 mg administered every 12 hrs; assay type: functional; how it was run: as §4
Staphylococcus aureus [31] = experiment: Ratio of AUC to MIC in methicillin-resistant Staphylococcus aureus infected in in vitro hollow-fiber PK model at 100 mg administered every 12 hrs; assay type: functional
Staphylococcus aureus [32] = experiment: Ratio of AUC to MIC in methicillin-resistant Staphylococcus aureus infected in in vitro hollow-fiber PK model at 100 mg after 24 hrs; assay type: functional
Staphylococcus aureus [33] = experiment: Ratio of AUC to MIC in methicillin-resistant Staphylococcus aureus infected in in vitro hollow-fiber PK model at 100 mg after 12 hrs; assay type: functional
Staphylococcus aureus [34] = experiment: Ratio of AUC to MIC in methicillin-resistant Staphylococcus aureus infected in in vitro hollow-fiber PK model at 100 mg after 8 hrs; assay type: functional
[35] = Cmax in simulated human serum in in vitro hollow-fiber PK model at 600 mg administered every 24 hrs by HPLC; assay type: ADME, organism-based; set-up: dose 600 mg; conditions: in vitro hollow-fiber PK model simulating human serum
[36] = Tmax in simulated human serum in in vitro hollow-fiber PK model at 600 mg administered every 24 hrs; assay type: ADME, cell-free; conditions: in vitro hollow-fiber PK model simulating human serum
Staphylococcus aureus [37] = experiment: Antibacterial activity against Staphylococcus aureus in murine thigh infection model; assay type: functional; conditions: Thigh muscle
[38] = T>MIC in Staphylococcus aureus infected neutropenic mouse thigh infection model; assay type: functional, Thigh muscle
Staphylococcus aureus [39] = experiment: Bactericidal activity against methicillin-resistant Staphylococcus aureus infected in rabbit at 50 mg/kg of body weight administered every 8 hrs measured after 72 hrs; assay type: functional
[40] = Cmax in simulated human serum in in vitro hollow-fiber PK model at 1 g administered every 12 hrs by fluorescence polarization immunoassay method; assay type: ADME, organism-based; set-up: dose 1 g; conditions: in vitro hollow-fiber PK model simulating human serum
How it was run: (§5)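 Free vancomycin 1 g q12h simulated in a hollow-fiber model at 37°C with 25% Mueller-Hinton broth. […] Dosed into the dosing chamber at 0 and 12 h. Samples were taken at 0, 1, 2, 3, 4, 5, 6, 12 and 24 h, and concentrations measured by fluorescence polarization immunoassay. Triplicate experiments.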

[41] = Tmax in simulated human serum in in vitro hollow-fiber PK model at 1 g administered every 12 hrs; assay type: ADME, cell-free; conditions: in vitro hollow-fiber PK model simulating human serum; how it was run: as §5
[42] = Half life in simulated human serum in in vitro hollow-fiber PK model at 1 g administered every 12 hrs; assay type: ADME, cell-free; conditions: in vitro hollow-fiber PK model simulating human serum; how it was run: as §5

SMILES: C[C@H]1c2cccc(O)c2C(=O)C2=C(O)[C@]3(O)C(=O)C(C(N)=O)=C(O)[C@@H](N(C)C)[C@@H]3[C@@H](O)[C@@H]21.O [DOXYCYCLINE]
Activity (Staphylococcus aureus [1]): Active | fold change (FC) (Staphylococcus aureus [2]): 0.5 | fold change (FC) (Staphylococcus aureus [3]): 0.5 | Activity (Staphylococcus aureus [4]): Active | Activity (Staphylococcus aureus [5]): Active | Activity (Staphylococcus aureus [6]): Active | Activity (Staphylococcus aureus [7]): Active

SMILES: CN(C)c1ccc(O)c2c1C[C@H]1C[C@H]3[C@H](N(C)C)C(O)=C(C(N)=O)C(=O)[C@@]3(O)C(O)=C1C2=O [MINOCYCLINE]
Log reduction in bacterial count (Staphylococcus aureus [1]): 1.5 | log10 CFU/g (Staphylococcus aureus [8]): 5.3 log10 CFU/g | fT>MIC [9]: 100% | half-life [10]: 12 h | FC (Staphylococcus aureus [11]): 1.5 | Cmax [12]: 600 ng/mL | Tmax [13]: 2.3 h | half-life [14]: 12 h | MIC (Staphylococcus aureus [15]): 0.04 µg/mL (≈ 0.0874 µM) | MIC (Staphylococcus aureus [16]): 0.19 µg/mL (≈ 0.415 µM) | MIC (Staphylococcus aureus [17]): 0.06 µg/mL (≈ 0.131 µM) | MIC (Staphylococcus aureus [18]): 0.75 µg/mL (≈ 1.64 µM) | FC (Staphylococcus aureus [19]): 0.5 | FC (Staphylococcus aureus [20]): 0.8 | FC (Staphylococcus aureus [21]): 0.8 | FC (Staphylococcus aureus [22]): 0.2 | FC (Staphylococcus aureus [23]): 1.9 | FC (Staphylococcus aureus [24]): 1.4 | FC (Staphylococcus aureus [25]): 1.6 | FC (Staphylococcus aureus [26]): 0.1 | fold change (FC) (Staphylococcus aureus [27]): 79.7 | fold change (FC) (Staphylococcus aureus [28]): 77.2 | fold change (FC) (Staphylococcus aureus [29]): 77.6 | fold change (FC) (Staphylococcus aureus [30]): 98.4 | RatioAUC/MIC (Staphylococcus aureus [31]): 200 | RatioAUC/MIC (Staphylococcus aureus [32]): 1.6 | RatioAUC/MIC (Staphylococcus aureus [33]): 2.1 | RatioAUC/MIC (Staphylococcus aureus [34]): 1.7

Cmax [35]: 2000 ng/mL | Tmax [36]: 1.2 h
SMILES: CO[C@H]1/C=C/O[C@@]2(C)Oc3c(C)c(O)c4c(O)c(c(/C=N/N5CCN(C)CC5)c(O)c4c3C2=O)NC(=O)/C(C)=C\C=C\[C@H](C)[C@H](O)[C@@H](C)[C@@H](O)[C@@H](C)[C@H](OC(C)=O)[C@@H]1C [RIFAMPIN]

SMILES: CN(C)c1cc(NC(=O)CNC(C)(C)C)c(O)c2c1C[C@H]1C[C@H]3[C@H](N(C)C)C(O)=C(C(N)=O)C(=O)[C@@]3(O)C(O)=C1C2=O [TIGECYCLINE]
Activity (Staphylococcus aureus [1]): Active | Log reduction in bacterial count (Staphylococcus aureus [1]): 2 | MIC (Staphylococcus aureus [37]): 0.125 µg/mL (≈ 0.213 µM) | fT>MIC [38]: >50%

SMILES: CN[C@H](CC(C)C)C(=O)N[C@H]1C(=O)N[C@@H](CC(N)=O)C(=O)N[C@H]2C(=O)N[C@H]3C(=O)N[C@H](C(=O)N[C@H](C(=O)O)c4cc(O)cc(O)c4-c4cc3ccc4O)[C@H](O)c3ccc(c(Cl)c3)Oc3cc2cc(c3O[C@@H]2O[C@H](CO)[C@@H](O)[C@H](O)[C@H]2O[C@H]2C[C@](C)(N)[C@H](O)[C@H](C)O2)Oc2ccc(cc2Cl)[C@H]1O [VANCOMYCIN]
log10 CFU/g (Staphylococcus aureus [39]): 4.8 log10 CFU/g | Cmax [40]: 15000 ng/mL | Tmax [41]: 1 h | half-life [42]: 6 h | MIC (Staphylococcus aureus [15]): 1.5 µg/mL (≈ 1.04 µM) | MIC (Staphylococcus aureus [16]): 1.5 µg/mL (≈ 1.04 µM) | MIC (Staphylococcus aureus [17]): 1.5 µg/mL (≈ 1.04 µM)

— ChEMBL document CHEMBL1649110, “Pharmacodynamics of minocycline against Staphylococcus aureus in an in vitro pharmacokinetic model” (Antimicrob Agents Chemother, 2008)
